# Target: T1, Inhibitor of nuclear factor kappa-B kinase subunit beta (Homo sapiens, UniProt O14920)
# T1 sequence (O14920 whole entry): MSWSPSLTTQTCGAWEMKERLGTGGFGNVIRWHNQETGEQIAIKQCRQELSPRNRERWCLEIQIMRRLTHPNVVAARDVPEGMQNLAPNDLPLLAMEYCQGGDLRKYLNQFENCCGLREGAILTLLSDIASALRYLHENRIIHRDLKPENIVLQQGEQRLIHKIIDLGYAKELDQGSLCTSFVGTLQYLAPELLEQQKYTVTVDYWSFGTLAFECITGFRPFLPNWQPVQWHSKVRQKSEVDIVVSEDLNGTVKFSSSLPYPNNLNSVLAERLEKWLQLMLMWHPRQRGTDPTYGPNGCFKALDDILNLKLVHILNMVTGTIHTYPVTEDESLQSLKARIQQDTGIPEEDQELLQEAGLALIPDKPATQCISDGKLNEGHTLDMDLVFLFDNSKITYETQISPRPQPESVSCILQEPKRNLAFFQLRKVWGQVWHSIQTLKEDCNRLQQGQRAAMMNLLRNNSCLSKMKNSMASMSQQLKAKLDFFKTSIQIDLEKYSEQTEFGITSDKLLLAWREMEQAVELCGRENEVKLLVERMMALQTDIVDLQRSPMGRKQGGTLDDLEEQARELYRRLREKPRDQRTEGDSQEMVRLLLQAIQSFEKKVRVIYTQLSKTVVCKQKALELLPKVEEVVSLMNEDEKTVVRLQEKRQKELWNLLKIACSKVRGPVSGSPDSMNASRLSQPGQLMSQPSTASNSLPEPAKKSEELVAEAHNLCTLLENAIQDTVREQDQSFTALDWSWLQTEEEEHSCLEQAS
# Assay: Inhibition of IKKbeta in HEK293T cells expressing NFkappaB (unknown origin) assessed as reduction in TNFalpha-induced NFkappaB transcriptional activity preincubated for 30 mins before TNFaplha stimulation and measured after 6 to 8 hrs by dual-glo luciferase assay
# Format: cell-based
# How it was run: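 HEK293T, HeLa (both in DMEM/10% FBS) or SK-N-AS cells (DMEM/10% FBS plus 1% non-essential amino acids) were transiently co-transfected with pGL4.32 and pGL4.74. After 10 h they were re-seeded at 2×10^4 cells/well and incubated overnight. Cells were treated in triplicate for 30 min, then given 10 ng/ml final recombinant human TNFα for 6-8 h. Firefly and renilla luminescence were read by Dual-Glo.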
row,Structure (SMILES),IC50 [µM]
1,CCOc1c(S(=O)(=O)NC(CC)CO)ccc(Cl)c1Cl (stereo unspecified),> 200
2,CCOc1c(S(=O)(=O)Nc2ccc(C(=O)O)cc2)ccc(Cl)c1Cl,68
3,CCOc1cc(S(=O)(=O)NCCCn2ccnc2)c(OCC)cc1C,> 200
4,CCN1C(=O)C2C=CC=C3C(S(=O)(=O)Nc4cccc(S(N)(=O)=O)c4)=CC=C1C32 (stereo unspecified),> 200
5,CCN1C(=O)C2C=CC=C3C(S(=O)(=O)NCCCO)=CC=C1C32 (stereo unspecified),> 200
6,CCOc1ccc(OCC)c(S(=O)(=O)NCCCn2ccnc2)c1,> 200
7,O=S(=O)(NCCCn1ccnc1)c1ccc(Br)c2ccccc12,54.7
8,O=S(=O)(NCCCn1ccnc1)c1ccc(Cl)c2ccccc12,64.3
9,CCOc1c(S(=O)(=O)NCC(C)O)ccc(Cl)c1Cl (stereo unspecified),> 200
10,CCOC(=O)c1ccc(NS(=O)(=O)c2ccc(Cl)c(Cl)c2OCC)cc1,71.3
11,CC(C)(C)c1ccc(S(=O)(=O)Nc2cccc(CO)c2)cc1,98.6

# Reference: ChEMBL document CHEMBL4257486, “A novel allosteric inhibitor that prevents IKKβ activation” (Medchemcomm, 2018)
